{
  "source": "ChEMBL document CHEMBL1127840",
  "about": "“Conformational analysis of 5-lipoxygenase inhibitors: role of the substituents in chiral recognition and on the active conformations of the (methoxyalkyl)thiazole and methoxytetrahydropyran series” (J Med Chem, 1994)",
  "key": {"[1]": {"target": "T1, Polyunsaturated fatty acid 5-lipoxygenase (Mus musculus, UniProt P48999)", "T1 sequence (P48999 whole entry)": "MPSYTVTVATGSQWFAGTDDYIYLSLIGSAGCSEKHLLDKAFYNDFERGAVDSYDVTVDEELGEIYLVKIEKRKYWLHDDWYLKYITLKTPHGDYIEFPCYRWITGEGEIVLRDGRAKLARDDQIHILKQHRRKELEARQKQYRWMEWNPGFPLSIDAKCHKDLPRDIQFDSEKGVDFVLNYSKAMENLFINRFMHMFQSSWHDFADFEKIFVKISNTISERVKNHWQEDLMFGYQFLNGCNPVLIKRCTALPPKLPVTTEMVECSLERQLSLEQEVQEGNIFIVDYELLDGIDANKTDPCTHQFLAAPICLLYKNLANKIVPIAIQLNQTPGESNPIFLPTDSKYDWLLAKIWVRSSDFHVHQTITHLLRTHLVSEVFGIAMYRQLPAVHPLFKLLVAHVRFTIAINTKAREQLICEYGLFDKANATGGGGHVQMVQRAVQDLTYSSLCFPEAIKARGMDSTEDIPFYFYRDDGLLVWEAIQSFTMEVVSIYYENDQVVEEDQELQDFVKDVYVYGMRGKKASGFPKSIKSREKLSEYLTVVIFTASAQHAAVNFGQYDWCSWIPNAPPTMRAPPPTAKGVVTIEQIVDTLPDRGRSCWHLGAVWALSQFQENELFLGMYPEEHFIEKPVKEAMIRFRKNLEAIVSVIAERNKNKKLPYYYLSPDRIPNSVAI", "assay": "Inhibition of 5-lipoxygenase from mouse macrophage", "method_in_brief": "(§1)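 Plasma-free cultures of murine peritoneal macrophages. Inhibition of LTC4 synthesis (5-LO product) measured, with PGE2 also monitored. IC50 from iterative four-parameter curve fit. Data reported as mean ± SE with the number of determinations; where only two runs were made, both values are given.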"}, "[2]": {"target": "T2, Polyunsaturated fatty acid 5-lipoxygenase (Homo sapiens, UniProt P09917)", "T2 sequence (P09917 whole entry)": "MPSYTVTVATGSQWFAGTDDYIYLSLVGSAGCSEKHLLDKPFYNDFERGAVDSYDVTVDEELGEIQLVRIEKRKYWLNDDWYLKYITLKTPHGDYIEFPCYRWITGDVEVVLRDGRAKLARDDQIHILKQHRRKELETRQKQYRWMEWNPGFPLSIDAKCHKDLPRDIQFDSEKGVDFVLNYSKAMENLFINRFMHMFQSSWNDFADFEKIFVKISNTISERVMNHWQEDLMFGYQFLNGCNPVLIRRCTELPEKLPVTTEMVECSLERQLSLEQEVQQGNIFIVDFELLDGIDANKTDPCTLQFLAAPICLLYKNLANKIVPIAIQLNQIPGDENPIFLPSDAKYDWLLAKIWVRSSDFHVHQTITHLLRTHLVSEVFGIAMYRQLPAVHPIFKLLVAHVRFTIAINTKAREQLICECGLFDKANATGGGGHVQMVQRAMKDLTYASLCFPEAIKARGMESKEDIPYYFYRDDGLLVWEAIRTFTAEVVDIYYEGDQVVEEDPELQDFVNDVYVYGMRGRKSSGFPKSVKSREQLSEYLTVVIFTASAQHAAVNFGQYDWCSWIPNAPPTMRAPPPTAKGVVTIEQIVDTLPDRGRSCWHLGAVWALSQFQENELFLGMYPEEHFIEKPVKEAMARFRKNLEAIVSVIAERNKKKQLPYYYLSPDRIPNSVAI", "assay": "Inhibitory concentration against 5-lipoxygenase from human whole blood", "format": "tissue-based", "method_in_brief": "(§2)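 Eicosanoid generation measured to assess 5-LO inhibition. IC50 from iterative four-parameter curve fit. Data reported as mean ± SE with the number of determinations; where only two runs were made, both values are given.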"}, "[3]": {"target": "T1, Polyunsaturated fatty acid 5-lipoxygenase", "assay": "Inhibitory concentration against 5-lipoxygenase from mouse macrophage", "method_in_brief": "as §1"}, "[4]": {"target": "T2, Polyunsaturated fatty acid 5-lipoxygenase", "assay": "Inhibition of 5-lipoxygenase from human whole blood", "format": "tissue-based", "method_in_brief": "as §2"}},
  "data": [
    {"smiles": "CC[C@](COC)(OC)c1cc(F)cc(OCc2ccc3c(ccc(=O)n3C)c2)c1", "values": [
      {"measurement": "IC50", "setting": "[1]", "result": 45, "unit": "nM"}
    ]},
    {"smiles": "CC[C@@](COC)(OC)c1cc(F)cc(OCc2ccc3c(ccc(=O)n3C)c2)c1", "values": [
      {"measurement": "IC50", "setting": "[2]", "result": 520, "unit": "nM"},
      {"measurement": "IC50", "setting": "[1]", "result": 48, "unit": "nM"}
    ]},
    {"smiles": "COC1(c2nccs2)CCc2ccc(OCc3ccc4ccccc4c3)cc21", "note": "(single isomer, unassigned; (-))", "values": [
      {"measurement": "IC50", "setting": "[3]", "result": 1250, "unit": "nM"}
    ]},
    {"smiles": "COC1(c2cc(F)cc(OCc3ccc4c(ccc(=O)n4C)c3)c2)CCOCC1", "note": "[ZD-2138]", "values": [
      {"measurement": "IC50", "setting": "[4]", "result": 27, "unit": "nM"}
    ]}
  ]
}
